GASC1 inh: inhibitors of GASC-1 (KDM4C) histone demethylase, primary screen, biochemical, single concentration HTS. GST-KDM4C 2-372, H3K9me3 peptide, LANCE TR-FRET. inhibition, % at 12.5 µM. actives 0.15% (n = 96,000). AID 720574, 2013;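 active = mean replicate inhibition above about 25%, with at least 55% of replicates also reaching it, limit read from the data, passing the limit was not always enough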
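Material: GST-tagged GASC-1 (JMJD2C) catalytic fragment, aa 2-372. Input: enzyme final amount 10 nM. Medium: HEPES buffer, pH 7.5, plus ascorbate. Reagent: H3K9me3 peptide substrate, Fe(II), 2-oxoglutarate. Doses: single dose. Times: reaction 30 min RT, detection step 1 h RT. Measured by: LANCE TR-FRET. Evaluation: Fall in 671/618 emission ratio as inhibition.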
T cruzi growth: T. cruzi intracellular proliferation inhibitors, primary screen, cell-based, beta-gal Tulahuen parasites, NIH3T3 host, luminescence; T. cruzi beta-gal in NIH3T3, GalScreen luminescence, 90 h; inhibition, % at 8.34 µM; actives 5.9% (n = 77,000);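 active = mean inhibition above about 93%, with at least 55% of replicates each passing it, limit read from the data, passing the limit was not always enough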
IDH1 R132H inh: inhibitors of IDH1 R132H reductase, primary screen, biochemical, plate reader, single point; actives 0.18% (n = 70,000); AID 624101, 2012; inhibition, % at 10 µM; Isocitrate dehydrogenase [NADP] cytoplasmic (Homo sapiens), O75874; diaphorase/resazurin fluorescence, 60 min; in the data active = inhibition above about 34%;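 note: 0% = DMSO and 100% = no enzyme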
Target sequence (O75874 whole entry R132H): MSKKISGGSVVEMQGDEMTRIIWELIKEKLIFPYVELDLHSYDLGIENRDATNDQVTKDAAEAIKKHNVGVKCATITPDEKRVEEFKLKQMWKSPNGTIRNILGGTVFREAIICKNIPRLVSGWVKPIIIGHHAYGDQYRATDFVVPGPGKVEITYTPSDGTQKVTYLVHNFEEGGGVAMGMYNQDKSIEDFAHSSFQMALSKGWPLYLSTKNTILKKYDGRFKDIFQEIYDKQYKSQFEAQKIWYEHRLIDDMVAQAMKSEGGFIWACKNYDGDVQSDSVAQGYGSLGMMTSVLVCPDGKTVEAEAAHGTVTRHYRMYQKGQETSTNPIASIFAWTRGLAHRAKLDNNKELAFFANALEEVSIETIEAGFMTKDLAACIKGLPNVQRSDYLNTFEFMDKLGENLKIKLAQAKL
Starred values were filed as active, the others as inactive; ? = inconclusive; . = not tested or not shown. The entries come from a sample that favours hits as a whole.

SMILES	GASC1 inh	T cruzi growth	IDH1 R132H inh
O=C(C[C@@H]1CC[C@H](NS(=O)(=O)c2ccccc2)[C@H](CO)O1)N1CCN(c2ccccc2)CC1	-0.5	.	.
COC(=O)c1sc2ncn(CC(=O)Nc3ccccc3OC)c(=O)c2c1C	.	.	0.2
CCC1(C)Cc2c(sc3nc(SC)nc(SCC(=O)Nc4cccc(Cl)c4)c23)CO1 (stereo unspecified)	.	.	-0.2
CN(C)c1ccc2c(c1)[C@@H]1C[C@H](CC(=O)NCc3ccccc3)O[C@@H](CO)[C@@H]1O2	46.7*	41.9	-1.6
CO[C@H]1CN(C)C(=O)c2ccc(NS(=O)(=O)c3cccc(Cl)c3)cc2OC[C@@H](C)NC[C@H]1C	43.2*	72.6	72.2*
COc1ccc(C(=O)CSc2ncn(-c3ccccc3)n2)cc1OC	.	.	-0.1
COc1ccc(-c2ccc3c(c2)O[C@H](CN(C)C(C)=O)[C@@H](C)CN([C@H](C)CO)S3(=O)=O)cc1	55.9*	53.2	53.6*
C[C@H]1CCCCO[C@H](CN(C)C(=O)Nc2ccccc2)[C@@H](C)CN([C@@H](C)CO)C(=O)c2cc(NC(=O)Nc3ccc(F)cc3)ccc2O1	-1.5	18.9	.
O=C(C[C@H]1C=C[C@H](NC(=O)C2CC2)[C@H](CO)O1)NCCc1cscn1	-0.8	.	.
C[C@H](CO)N1C[C@H](C)[C@@H](CN(C)Cc2ccncc2)Oc2c(NC(=O)c3nc4ccccc4s3)cccc2C1=O	-3.2	.	35.4*
CCC(=O)N1CC2(C1)[C@H](c1ccccc1)[C@@H](CO)N2C(=O)NC(C)C	-0.1	.	.
CCC(=O)N(C)C[C@@H]1Oc2cc(C#Cc3ccccc3)ccc2S(=O)(=O)N([C@@H](C)CO)C[C@@H]1C	33.9*	.	11.2
CC(C)(CCO[C@@H]1O[C@H](CO[C@@H]2OC[C@@H](O)[C@H](O)[C@H]2O)[C@@H](O)[C@H](O)[C@H]1O)C[C@@H]1C(C(=O)O)=CC[C@]2(C(=O)O)C1=CCC1[C@@]3(C)CC[C@H](O[C@@H]4O[C@H](CO[C@@H]5O[C@H](CO)[C@@H](O)[C@H](O)[C@H]5O)[C@@H](O)[C@H](O)[C@H]4O)C(C)(C)C3CC[C@]12C (stereo partly specified)	.	.	4.0
N#C[C@@H]1[C@@H](c2ccc(C3=CCCC3)cc2)[C@H](CO)N1C(=O)C1CCC1	4.0	77.4	.
O=C(O)CCCCCCC(=O)NN=C1CCCCCCC1	.	.	-0.1
C[C@@H]1CCCCO[C@@H](CN(C)Cc2ccc3c(c2)OCO3)[C@@H](C)CN([C@@H](C)CO)C(=O)c2cc(NS(=O)(=O)c3ccc(Cl)cc3)ccc2O1	-1.3	93.4	1.6
COc1ccccc1-n1nnnc1SCC(=O)Nc1ccccc1F	.	.	-0.1
CN(C)C(=O)[C@@H]1[C@@H](CO)[C@@H]2Cn3c(cccc3=O)[C@H]1N2C(=O)c1ccccc1	1.0	52.8	.
O=C(COc1ccccc1CO)Nc1ccccc1	.	.	-0.2
CC(C)CC#Cc1ccc2c(c1)O[C@H](CN(C)Cc1ccccc1F)[C@@H](C)CN([C@H](C)CO)S2(=O)=O	-1.5	67.5	-1.2
C[C@H](CO)N1C[C@H](C)[C@H](CN(C)S(=O)(=O)c2ccc(Cl)cc2)OCCCC[C@H](C)Oc2ccc(NC(=O)CCC(F)(F)F)cc2C1=O	-2.0	71.5	.
O=C(c1cccc(F)c1)N1CCCCN2[C@H](CO)[C@@H](c3ccc(-c4ccncc4)cc3)[C@H]2C1	1.0	67.1	.
COc1cccc(C#Cc2ccc3c(c2)O[C@@H](CN(C)C(=O)c2ccccn2)[C@H](C)CN([C@H](C)CO)S3(=O)=O)c1	0.8	119.2*	.
COc1ccc(NC(=O)N(C)C[C@H]2OCc3cnnn3CCCC(=O)N([C@H](C)CO)C[C@H]2C)c(OC)c1	8.7	-7.0	53.9*
C[C@H]1CCCCO[C@H](CN(C)CC2CC2)[C@@H](C)CN([C@@H](C)CO)C(=O)c2cc(NC(=O)Nc3ccccc3)ccc2O1	.	65.5	.
SMILES	GASC1 inh	T cruzi growth	IDH1 R132H inh
O=C(NCC(F)(F)F)[C@@H]1[C@@H](CO)[C@@H]2Cn3c(ccc(-c4cccnc4)c3=O)[C@@H]2N1Cc1ccncc1	37.6*	6.0	.
O=C(O)c1cc(N(Cc2ccccc2O)Cc2cc(O)ccc2O)ccc1O	.	.	41.2*
O=C(Nc1c(Cl)cc(Cl)cc1C(=O)NCc1cccnc1)c1cccc([N+](=O)[O-])c1	.	.	0.5
O=C(C[C@@H]1CC[C@H]2[C@@H](COC[C@@H](O)CN2Cc2ccc(Oc3ccccc3)cc2)O1)N1CCN(c2ccccc2)CC1	-2.2	33.8	.
O=S(=O)(Nc1nccs1)c1ccc(NS(=O)(=O)c2cc(Cl)ccc2Cl)cc1	.	.	38.8*
Cc1cccc(-c2ccc([C@@H]3[C@@H](CO)N4CCCCN(C(=O)c5ccncc5)C[C@H]34)cc2)c1	-0.8	31.5	.
C[C@@H]1CN([C@@H](C)CO)C(=O)Cc2cc(NC(=O)Cc3ccccc3)ccc2O[C@@H]1CN(C)Cc1ccccc1	5.7	56.5	.
O=C(O)CCC(=O)Nc1ccc(NC(=O)c2ccccc2)c(Cl)c1	.	.	-0.2
COc1ccccc1NC(=O)CSc1nnc(-c2ccccc2)n1-c1cccc(C)c1	.	.	0.2
O=C(C[C@@H]1C[C@H]2c3cc(NC(=O)Nc4ccc(F)cc4)ccc3O[C@H]2[C@@H](CO)O1)NCC1CC1	-0.5	-48.1	-0.4
C[C@H](CO)N1C[C@H](C)[C@@H](CN(C)C)Oc2ncc(-c3ccccc3)cc2C1=O	-1.6	12.2	-2.3
CN(C)CCCC[C@@H]1NC(=O)[C@H]2C[C@@H](C(=O)NCc3ccc(F)cc3)[C@@H](c3ccc(O)cc3)N2C1=O	.	.	42.3*
O=C(CN1CCOCC1)NCC[C@H]1CC[C@H](NC(=O)Nc2ccc(F)cc2)[C@H](CO)O1	68.5*	-4.9	73.1*
C[C@@H]1CN([C@@H](C)CO)C(=O)c2cc(NC(=O)C3CCCCC3)ccc2O[C@@H](C)CCCCO[C@H]1CN(C)Cc1ccc2c(c1)OCO2	0.3	87.4	0.3
CC(=O)Nc1ccc(OC(=O)CSc2nc3ccccc3s2)cc1	.	.	0.0
O=C(CN1CCOCC1)N1CCCCN2[C@H](CO)[C@H](c3ccc(-c4ccccc4F)cc3)[C@@H]2C1	-0.3	84.7	.
COc1ccc(S(=O)(=O)N(C)C[C@H]2OCCCC[C@H](C)Oc3ccc(NC(=O)CCCN(C)C)cc3C(=O)N([C@H](C)CO)C[C@H]2C)cc1	45.3*	53.6	.
COc1ccc(S(=O)(=O)Nc2ccc3c(c2)C(=O)N([C@@H](C)CO)C[C@@H](C)[C@H](CN(C)C(=O)Nc2ccccc2)OCCCC[C@@H](C)O3)cc1	0.8	111.2*	.
OC1c2ccccc2-c2c3c(cc4c2C1NCC4)OCO3 (stereo unspecified)	.	.	-0.3
Cc1cc(NS(=O)(=O)c2ccc(Nc3nc(-c4ccc(O)cc4)cs3)cc2)no1	.	.	59.7*
O=C(CN1C(=O)C2C3CC(c4ccccc4)C(C3)C2C1=O)Nc1cccc([N+](=O)[O-])c1 (stereo unspecified)	.	.	0.1
Cc1c(Br)ccc(NC(=O)CSc2nnc(-c3ccc(Cl)cc3)n2C)c1C	.	.	0.3
COCC(=O)N(C)C[C@@H]1Oc2ncc(C#Cc3cccnc3)cc2C(=O)N([C@@H](C)CO)C[C@H]1C	37.4*	58.2	11.4
CCCNC(=O)C[C@@H]1C[C@H]2c3cc(NC(=O)CC4CC4)ccc3O[C@H]2[C@H](CO)O1	41.1*	-50.5	?
O=C(C[C@@H]1CC[C@@H]2[C@H](COC[C@@H](O)CN2Cc2cc(F)ccc2F)O1)N1CCc2ccccc2C1	1.6	65.1	.

Bioassay records (PubChem BioAssay)
